Screening data deposited in PubChem by several laboratories.
An excerpt weighted towards active compounds, which were near 1.2% of everything screened.
PERK inhibitor: inhibitors of human PERK kinase; Q9NZJ5; CHO PERK-DD fusion, SEAP luminescence translation reporter; inhibition, % at 5.6 µM; 0.17% of 220,000 active;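 active = inhibition above the mean inhibition of all tested compounds plus 3 SD, set separately per screening campaign, cut at about 2.9% in these data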;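 note: PERK kinase domain activated by AP20187 dimerizer at 100 nM; 0% = DMSO with dimerizer and 100% = rapamycin at 8.4 µM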
TbHK1 inh: T. brucei hexokinase 1 inhibition; recombinant TbHK1, G6PDH-coupled NADH A340; 0.11% of 220,000 active; inhibition, % at 10 µM;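 active = inhibition of 50% or more in the single-dose primary screen; inactive = inhibition below 50%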
Dynein cargo inh: dynein cargo transport inhibition | 3617.4 mouse cells, GR-EGFP nuclear translocation imaging; test concentration mostly 20 µM; stimulated with dexamethasone, 1 µM; stronger effect = lower value | z-score, hits read low | 0.47% of 220,000 active | AID 1381;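 active = plate z-score of nuclear minus cytoplasmic receptor signal below a set negative limit, without overly bright fluorescence or cell loss, cut at about -3.5 in these data, passing the limit was not always enough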;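 note: z-score of nuclear minus cytoplasmic ring GR-EGFP intensity difference per well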
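Buffer or medium: tet-free medium with charcoal-stripped serum / Also added: dexamethasone agonist, 1.0 µM final, for 30 min / Timing: induction 48 h, compound 1 h, agonist 30 min / Measured by: high-content fluorescence imaging after fixation / Read-out: nuclear-to-cytoplasmic GR-EGFP distribution per well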
Autophagy mod: modulators of autophagy | MEF GFP-LC3 puncta imaging; test concentration mostly 10 µM | calls only at 10 µM (by protocol) | 0.98% of 190,000 active;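 active = percentage of spot-positive cells more than 3 SD above its plate mean, without a fluorescence outlier flag or 80% toxicity; inconclusive = no clear call, values can overlap the other calls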;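 note: spot-positive cell cutoff set from DMSO-treated cells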
HSV augment: HSV replication enhancement. maximum fold increase. AID 1956. HSV replication augmentation in cells, fold increase. 0.005% of 220,000 active; in the data active = maximum fold increase above about 1.5; inconclusive = no clear call, values can overlap the other calls; tested in PC3 cells
HKDC1 inhibitor: blocks human hexokinase HKDC1 activity; Q2TB90; recombinant HKDC1, G6PDH/diaphorase resazurin coupled fluorescence; inhibition, % at 20 µM; 0.16% of 340,000 active; AID 493160;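 active = inhibition above about 35% when tested at 20 µM, limit read from the data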;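 note: plate controls were DMSO wells with enzyme for no effect and DMSO wells lacking enzyme for full effect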
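Assay system – recombinant HKDC1 (HK5) hexokinase enzyme, produced in-house · Input – HKDC1 at 5 µg/mL · Reagent – glucose plus 1 mM ATP as hexokinase substrates · Timing – 90 min reaction incubation at room temperature, dark · Measured by – G6PDH/diaphorase-coupled fluorescence, 1 mM NADP, 100 µM resazurin, 525/613 nm · Benchmarks – DMSO-enzyme wells negative, buffer-substituted wells positive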
Dynein confirm: dynein cargo transport inhibition, confirmation | 69% of 1,000 active | AID 463116 | shares compounds with Dynein cargo inh | calls only at 20 µM | 3617.4 GR-EGFP nuclear translocation imaging, dexamethasone-induced;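 active = inhibition of receptor movement into the nucleus at or above a set limit in both runs, with normal cell brightness and cell count; inconclusive = limit reached in only one run, brightness and count normal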;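 note: dexamethasone at 1 µM final in well for 30 min; nuclear minus cytoplasmic GR-EGFP mean intensity difference in channel 2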
Starred values were filed as active, the others as inactive; i = inactive; ? = inconclusive; nt = no result shown; + = active, no number.

SMILES | PERK inhibitor | TbHK1 inh | Dynein cargo inh | Autophagy mod | HSV augment | HKDC1 inhibitor | Dynein confirm
CCOc1ccc(C(=O)/C=C/c2cc(OC)c(OC)c(OC)c2)cc1 | 1 | -16 | -4.2* | i | i | 9 | +
CCC(=O)N1CCN(c2ccc(NC(=O)c3ccc([N+](=O)[O-])o3)cc2Cl)CC1 | 0 | -35 | -5* | i | i | 5 | +
Nc1ncnc(Sc2ncccn2)c1[N+](=O)[O-] | 0 | -19 | -5.1* | i | i | -3 | ?
COc1ccc2cc(C(=O)NCc3ccco3)c(=Nc3ccc(C(=O)O)cc3)oc2c1 | 0 | -8 | -0.21 | i | i | 14 | nt
CN1CCN(C2=C(Cl)C(=O)C(c3cnc(N4CCCCC4)s3)=C(Cl)C2=O)CC1 | -1 | -2 | -4.7* | i | i | 55* | +
O=C(O)CC1CCS(=O)(=O)C1 (configuration not stated) | -1 | 33 | 0.74 | i | i | -2 | nt
Cc1ccc(N2C(=O)c3cccc4c(N)ccc(c34)C2=O)c2cccnc12 | 0 | -5 | -5.4* | nt | nt | 7 | ?
O=C(CCl)N(c1ccccc1)c1ccccc1 | 0 | 1 | -4.5* | i | i | 6 | +
O=C(C[n+]1ccc2ccccc2c1)c1cccc2ccccc12 | 0 | -5 | 0.43 | i | i | 4 | nt
c1ccc2c(CN3CCSCC3)cccc2c1 | nt | nt | nt | nt | nt | -7 | nt
Cc1cccc(N2CCN(C(=O)Cn3sc4nc(C)cc(C)c4c3=O)CC2C)c1 (configuration not stated) | 0 | 4 | -4.4* | i | i | -2 | ?
COc1ccc(Br)cc1CN(C)CC(=O)Nc1c(Cl)cccc1Cl | 0 | -2 | -0.6 | i | i | -4 | nt
CN(CC(=O)Nc1ccc(F)c(F)c1F)C(=O)c1ccc(-n2cncn2)c([N+](=O)[O-])c1 | nt | nt | nt | nt | nt | -4 | nt
O=C(/C=C/c1ccc(Cl)cc1)c1cccnc1 | 1 | -36 | -5.1* | i | i | 18 | +
Cc1[nH]c2ccccc2c(=O)c1C(=O)/C=C/c1ccccc1 | 0 | -23 | -6* | nt | i | 7 | +
CCOCCCNC1=C(Cl)C(=O)c2ccccc2C1=O | 0 | 0 | -5.3* | nt | i | 16 | +
COC(=O)CNC(=O)C1CCN(S(=O)(=O)c2cnc[nH]2)CC1 | nt | nt | nt | nt | nt | -4 | nt
CC1(C)CC(=O)C(C(C#Cc2ccccc2)C2=C(O)CC(C)(C)CC2=O)=C(O)C1 | 0 | -3 | -2 | i | i | -10 | nt
O=C(COc1ccccc1)NCC(=O)N1CCCCCC1 | nt | nt | nt | nt | nt | -3 | nt
Cc1cc(C)cc(NC(=S)N(Cc2ccc(Cl)cc2)Cc2ccc(C(=O)O)cc2)c1 | 0 | 2 | 0.15 | i | i | 5 | nt
CCN(CC(=O)Nc1cc(Cl)ccc1C)C(=O)COc1cccc2c1OC(C)(C)C2 | nt | nt | nt | nt | nt | -3 | nt
CCn1nc(C(=O)NCc2nnc3ccccn23)c2ccccc2c1=O | nt | nt | nt | nt | nt | 0 | nt
CN(CC(=O)Nc1ccccc1Br)C(=O)CNC(=O)c1ccco1 | nt | nt | nt | nt | nt | -1 | nt
CCCN(CC1CC1)C(=O)COC(=O)c1oc2c(F)cccc2c1C | nt | nt | nt | nt | nt | -2 | nt
COCCN(C(=O)c1cc(S(=O)(=O)N2CCCCC2)ccc1Cl)c1c(N)n(CC(C)C)c(=O)[nH]c1=O | nt | nt | nt | nt | nt | 0 | nt
O=C(/C=C/c1ccc(O)c(O)c1)c1ccccc1O | 0 | 13 | -5.4* | nt | i | 7 | +
O=C(NC1CCCCC1)C(c1cccnc1)N(C(=O)CCl)c1cccc(Cl)c1 (configuration not stated) | 0 | 0 | -4.3* | i | i | 19 | +
Cc1ccccc1-n1nnnc1Sc1nnnn1-c1ccccc1 | 0 | -6 | -5.1* | i | i | 26 | +
